Screens deposited in PubChem by several laboratories.
Sampled rows, rich in hits. Any-hit rate of the full collection: about 2.6%.
HSF1 activator: increases HSF-1 driven luciferase reporter signal; actives 1.7% (n = 300,000); NIH3T3-HGL HSF-1 luciferase reporter, MG132, 8 h; 100% = twice DMSO control signal; AID 504408; activation, % at 9 µM;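 active = mean replicate activation of at least 50% with a set share of replicates each reaching 50%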;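 also: 0% = median of the neutral control wells and 100% = twice that signal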
Mdm2 ligase inh: inhibitors of human Mdm2 E3 ubiquitin ligase; Q00987; cell-based MDM2 ubiquitination luciferase reporter, 2 h; 0 = plate control, 100 = twice control, blank-subtracted; signal enhancement, % at 5 µM; actives 0.11% (n = 210,000); AID 1230;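 active = signal enhancement of 30% or more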;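 also: luminescence tracks abundance of the self-degrading MDM2-luciferase fusion protein; higher signal means inhibition of MDM2 E3 ligase activity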
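Timing – 2 h compound exposure at 37 °C · Assay system – mammalian cells stably expressing self-ubiquitinating, self-degrading MDM2 E3–luciferase fusion · Amount – 2000 cells seeded into each well · Measure – % luminescence enhancement versus blank-corrected plate control mean · Measured by – SteadyLite luminescence, 15 min reagent step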
HSV replic up: increases HSV replication in cells; maximum fold increase; HSV replication augmentation in cells, fold increase; actives 0.005% (n = 220,000); in the data active = maximum fold increase above about 1.5; tested in PC3 cells
Rad51 HR inh: Rad51 (human) homologous recombination inhibition. inhibition, % at 10 µM. Q06609. hRad51 DNA strand exchange, fluorescence dequenching. actives 0.085% (n = 200,000). AID 1385;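 active = inhibition above 40% at the single screening dose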;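 also: 0% = DMSO control wells and 100% = blanks with heterologous ssDNA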
Target sequence (Q06609 whole entry, looked up): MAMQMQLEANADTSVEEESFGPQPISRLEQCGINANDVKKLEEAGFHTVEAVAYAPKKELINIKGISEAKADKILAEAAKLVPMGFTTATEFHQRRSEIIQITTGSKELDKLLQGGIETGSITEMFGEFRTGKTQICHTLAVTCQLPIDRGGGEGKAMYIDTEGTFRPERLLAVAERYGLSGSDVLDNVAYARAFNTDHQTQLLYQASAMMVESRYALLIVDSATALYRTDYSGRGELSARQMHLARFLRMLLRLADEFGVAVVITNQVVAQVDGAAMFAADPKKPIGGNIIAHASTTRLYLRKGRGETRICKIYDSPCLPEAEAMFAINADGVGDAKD
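Read-out basis: percent inhibition relative to plate controls and blanks / Assay system: human Rad51 nucleoprotein filaments preassembled on unlabelled ssDNA / Timing: filaments 15 min 37 °C, then compound 30 min / Control set: per-plate controls and blanks / Technique: fluorescence dequenching at 485/520 nm / Compound: 10 µM final, single point / Also added: Fluorescein- and BHQ1-tagged 47-mer duplex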
HSF1 inhib: HSF1 inhibition | NIH3T3-HGL HSE-luciferase, MG132-induced, luminescence 8 h; stronger effect = lower value | activity change, negative = inhibition, % at 7.5 µM (by protocol) | actives 0.77% (n = 300,000) | AID 2098;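 active = more than half of replicate wells show activity change below -50%, luminescence cut by over half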;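 also: luciferase reports HSF-1 transcriptional activity via heat shock element; 0% = median of DMSO wells and -100% = zero luminescence signal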
Hsp70 act: Hsp70 transcriptional activation, primary screen; HeLa Hsp70 promoter luciferase reporter, luminescence; scaled: vehicle 0, proteasome-inhibitor control 100%; activation, % at 10 µM; actives 0.04% (n = 200,000); AID 1203;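 active = activation above the mean across all tested compounds plus 3 SD, cutoff set per campaign, cut at about 5.5% in these data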;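 also: 100% = MG132 at 30 µM as the positive control and 0% = DMSO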
* hit, by the source's call.

Results for O=[N+]([O-])c1cc(-c2n[nH]c(-c3ccccc3)n2)cc([N+](=O)[O-])c1 ?
HSF1 activator: -10; Mdm2 ligase inh: -1; HSV replic up: inactive; Rad51 HR inh: -3; HSF1 inhib: 4; Hsp70 act: 0

Results for CCn1c(C(=O)OC)cc2c1ccn2-c1ccc(F)cc1 ?
HSF1 activator: 52*; Mdm2 ligase inh: -19; HSV replic up: inactive; Rad51 HR inh: 1; HSF1 inhib: 40; Hsp70 act: 0

Results for CN(Cc1nnc(-c2ccc(F)cc2)o1)c1ccccc1 ?
HSF1 activator: 60*; HSF1 inhib: 13

How did CCCCn1c(CN2CCN(c3cccc(Cl)c3)CC2)nc2c1c(=O)[nH]c(=O)n2C do in these assays?
HSF1 activator: -14; Mdm2 ligase inh: 3; Rad51 HR inh: -11; HSF1 inhib: -3; Hsp70 act: 0

How did CCCn1nc([N+](=O)[O-])c(C(C#N)c2nc3ccccc3s2)c(Cl)c1=O (configuration not stated) do in these assays?
HSF1 activator: 60*; Mdm2 ligase inh: -33; HSV replic up: inactive; Rad51 HR inh: 2; HSF1 inhib: 46; Hsp70 act: 0

How did CC1(c2ccccc2)NC(=O)N(CC(=O)Nc2nnc(C3CC3)s2)C1=O (configuration not stated) do in these assays?
HSF1 activator: 1; HSF1 inhib: 1

How did COCCn1c(SCC(=O)Nc2sccc2C(N)=O)nc2cc(Cl)ccc2c1=O do in these assays?
HSF1 activator: 25; Mdm2 ligase inh: -21; HSV replic up: inactive; Rad51 HR inh: 3; HSF1 inhib: 2; Hsp70 act: 0

How did COc1cc(OC)cc(N(C(=O)c2ccco2)C(C(=O)NC2CCCC2)c2ccc(N3CCOCC3)cc2)c1 (configuration not stated) do in these assays?
HSF1 activator: 21; HSF1 inhib: 7

What do the screens show for `CC(C)(C)CC(=O)Nc1nnc(SCC(=O)NC2CCCCC2)s1`?
HSF1 activator: 12; HSF1 inhib: 0

Results for Cc1ccc2cc3c(N)c(C(=O)N4CCOCC4)sc3nc2c1 ?
HSF1 activator: 67*; Mdm2 ligase inh: -16; HSF1 inhib: 29; Hsp70 act: 1

How did CCCCN(c1ccccc1)c1ncnc(N)c1[N+](=O)[O-] do in these assays?
HSF1 activator: -56; Mdm2 ligase inh: -2; HSV replic up: inactive; Rad51 HR inh: 4; HSF1 inhib: -52*; Hsp70 act: 0

Results for Cc1ccc(-c2cc3nc(-c4ccccc4)cc(N)n3n2)cc1 ?
HSF1 activator: 62*; Mdm2 ligase inh: -21; HSV replic up: inactive; Rad51 HR inh: -5; HSF1 inhib: 32; Hsp70 act: 0

How did CCOC(=O)c1c(NC(=O)COC(=O)CNC(=O)c2ccc(Cl)cc2Cl)sc(C(=O)N(C)C)c1C do in these assays?
HSF1 activator: 4; HSF1 inhib: -3

How did CCOC(=O)c1cnc2c(-c3ccccc3)cnn2c1N do in these assays?
HSF1 activator: 53*; Mdm2 ligase inh: -40; HSV replic up: inactive; Rad51 HR inh: -6; HSF1 inhib: 31; Hsp70 act: 0

Results for N#CCCn1cc(C(N)=O)c(-c2ccc3ccccc3c2)n1 ?
HSF1 activator: 4; HSF1 inhib: 2

How did Cc1ccc2oc(C(=O)N3CCN(c4cccc(C)n4)CC3)c(C)c2c1 do in these assays?
HSF1 activator: 10; HSF1 inhib: 22

How did COc1cc(/C=N/NC(=Nc2ccc(C)cc2)c2nc3ccccc3s2)ccc1O do in these assays?
HSF1 activator: -76; Mdm2 ligase inh: -44; HSV replic up: inactive; Rad51 HR inh: 2; HSF1 inhib: -73*; Hsp70 act: 0

How did CC1c2ccsc2CCN1C(=O)NC(=O)c1ccc(Cl)cc1 (configuration not stated) do in these assays?
HSF1 activator: 71*; Mdm2 ligase inh: -7; HSV replic up: inactive; Rad51 HR inh: 3; HSF1 inhib: 21

What do the screens show for `COC(=O)c1cc(-c2ccc(Br)cc2)on1`?
HSF1 activator: -11; Mdm2 ligase inh: -29; HSF1 inhib: -1; Hsp70 act: 0
